Source: PubChem BioAssay
The source made the active and inactive calls.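 The calls were made as follows, unless noted: active = inhibition of the reporter signal at or above 50%; inactive = inhibition below 50%.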

Assays:
[1] = inhibitors of TNFa-induced NFkB p65 translocation, primary screen, imaging, HUVEC, MLSMR starter and 10KST1 sets (AID 438;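 active = inhibition above 20% together with a positive visual image hit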;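 also: compound added about 3h40 before a 20 min TNFalpha stimulation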;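 as to inhibition: signal is the nuclear over cytoplasmic p65 intensity ratio per well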); details: HUVEC TNFa-induced p65 nuclear translocation; cell count: measured here: nuclei count (cytotoxicity indicator), at 2.08 µM; inhibition: at 2 µM, stronger effect = higher value, 0% TNFa-plus-vehicle, 100% no-TNFa wells
[2] = reduction of polyQ htt aggregates in cells – imaging, exon1htt(103Q)mCFP cells, high-content imaging, primary screen (AID 483;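 active = visual image review flags a hit and inhibition of aggregation exceeds 20%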;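 also: compound exposure lasted 3 days before fixation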;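 as to nuclei count: percent of the per-plate median nuclei count of sample wells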); details: exon1htt(103Q)mCFP cell line, aggregate imaging, at 2 µM; inhibition of aggregation: stronger effect = higher value; nuclei count: measured here: cell count, toxicity
[3] = endothelial E-selectin expression blockers – imaging, HUVEC, immunofluorescence, MLSMR starter and 10KST1 sets, primary screen (AID 487;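 active = visually confirmed hit in the image check and inhibition above 20%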;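 as to inhibition: signal is fraction of cell area covered by stained E-selectin grains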;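 as to nuclei count: 100% = median nuclei count of all wells on the same plate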); details: HUVEC TNFalpha-induced E-selectin immunofluorescence imaging, at 2 µM; inhibition: stronger effect = higher value; nuclei count: measured here: cell number, toxicity
[4] = target: Voltage-gated potassium channel subunit beta-2 (Rattus norvegicus) (UniProt P62483); assay: inhibitors of rat Kvbeta2 reductase activity – biochemical, NADPH fluorescence, primary screen (AID 622;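 active = fluorescence slope higher than the sample average by over 3 SD, cut at about -0.22 in these data, passing the limit was not always enough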;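 also: slope of raw intensity against log time taken from 70 to 1610 s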); details: recombinant KvBeta, 4-cyanobenzaldehyde reduction, at 10 µM, stronger effect = higher value
[5] = target: Voltage-gated potassium channel subunit beta-2 (Rattus norvegicus) (UniProt P62483); assay: enhancers of rat Kvbeta2 NADPH turnover – biochemical, NADPH fluorescence, primary screen (AID 623;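 active = NADPH fluorescence slope more negative than the mean of all samples by about 3 SD, 99.7% confidence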;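 also: fluorescence intensity change per second fitted from 20 to 320 s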); details: Recombinant KvBeta, NADPH fluorescence decrease slope, 10 min; at 10 µM; stronger effect = lower value
[6] = target: Muscarinic acetylcholine receptor M4 (Homo sapiens) (UniProt P08173); assay: M4-linked GIRK flux change, two-sided – cell-based, HEK293 M4/GIRK, thallium flux, BTC-AM, M4 allosteric agonist project, primary screen (AID 625;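 active = fluorescence slope after compound addition differing from the mean of all tested samples at 99.7% confidence, mostly higher but some lower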;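 also: thallium influx through GIRK channels coupled to M4 in HEK293 cells with BTC-AM dye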); details: at 10 µM, actives lie on both sides
In short: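 Material: M4/GIRK1/GIRK2 stable HEK293 cell line. Medium: pH 7.3 thallium assay buffer. Dosing: single compound concentration, 10 µM final. Schedule: 1 h dye loading, 2 min kinetic read. Measured by: kinetic fluorescence with BTC-AM dye. Read-out: post-addition slope, 15–24 s, of baseline-normalized fluorescence. Benchmarks: carbachol and DMSO controls.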

[7] = blockers of RIG-like receptor reporter activation – cell-based, Sendai virus stimulus, luciferase, 10K MLSCN set, TLR/RLR signaling modifier project, primary screen (AID 602276;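 active = inhibition at or above 50% at 10 µM; inactive = inhibition below 50%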;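 also: firefly luciferase from ISG56 promoter only with Renilla not read in this screen; 0% = Sendai virus plus DMSO and 100% = medium plus DMSO without virus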); details: HEK293 RL24 IRF3 luciferase reporter, at 10 µM, stronger effect = higher value
[8] = TLR3 IRF3 reporter activation blockers – cell-based, poly I:C stimulus, luciferase, 10K MLSCN set, primary screen (AID 602277); details: HEK293-TLR3 RL24 IRF3 luciferase reporter, at 10 µM, stronger effect = higher value

Muscarinic acetylcholine receptor M4 (Homo sapiens), sequence (P08173 whole entry, looked up): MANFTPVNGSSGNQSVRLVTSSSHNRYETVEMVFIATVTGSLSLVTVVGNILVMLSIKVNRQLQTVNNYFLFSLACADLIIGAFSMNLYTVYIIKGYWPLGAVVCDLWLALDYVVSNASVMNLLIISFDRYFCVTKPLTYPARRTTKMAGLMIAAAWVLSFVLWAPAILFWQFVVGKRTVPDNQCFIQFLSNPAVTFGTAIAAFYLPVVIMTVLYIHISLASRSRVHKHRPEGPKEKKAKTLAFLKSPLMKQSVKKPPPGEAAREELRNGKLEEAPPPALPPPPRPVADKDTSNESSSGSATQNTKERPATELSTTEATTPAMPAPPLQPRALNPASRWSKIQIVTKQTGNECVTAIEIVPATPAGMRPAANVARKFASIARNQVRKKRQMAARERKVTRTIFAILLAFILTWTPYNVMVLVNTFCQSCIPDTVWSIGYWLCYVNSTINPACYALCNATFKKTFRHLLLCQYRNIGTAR
Voltage-gated potassium channel subunit beta-2 (Rattus norvegicus), sequence (P62483 whole entry, looked up): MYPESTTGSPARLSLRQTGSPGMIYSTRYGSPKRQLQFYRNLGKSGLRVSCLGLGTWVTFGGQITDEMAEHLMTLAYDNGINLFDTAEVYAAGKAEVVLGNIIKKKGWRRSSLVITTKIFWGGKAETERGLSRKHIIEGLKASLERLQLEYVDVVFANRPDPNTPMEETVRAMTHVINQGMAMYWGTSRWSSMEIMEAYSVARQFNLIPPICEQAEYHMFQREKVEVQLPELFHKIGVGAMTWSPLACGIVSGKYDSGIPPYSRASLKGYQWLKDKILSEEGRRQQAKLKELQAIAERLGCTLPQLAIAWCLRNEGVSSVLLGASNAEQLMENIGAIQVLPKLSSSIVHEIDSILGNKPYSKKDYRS

Compound | cell count [1] | inhibition [1] | inhibition of aggregation [2] | nuclei count [2] | inhibition [3] | nuclei count [3] | fluorescence slope [4] | NADPH fluorescence slope [5] | fluorescence slope [6] | inhibition [7] | inhibition [8]
Cc1cc(=O)[nH]c2c1cnn2Cc1ccccc1 | 270 | 3.9% (inactive) | 13.6% (inactive) | 79.2% | -37.7% (inactive) | 104% | -0.483 (inactive) | -6.1e-05 (inactive) | 0.00447 (inactive) | 13.7% (inactive) | 15.7% (inactive)
COc1ccc(OC(C)C(=O)N2CCN(c3ccccn3)CC2)cc1 (stereo not drawn) | 395 | 7.5% (inactive) | 3% (inactive) | 103% | -90.1% (inactive) | 115% | -0.447 (inactive) | -3.5e-05 (inactive) | 0.0048 (inactive) | 21.5% (inactive) | 18% (inactive)
COc1ccc(Cc2nc3ccc(S(N)(=O)=O)cc3[nH]2)cc1OC | 423 | -22.9% (inactive) | 18.8% (inactive) | 58.6% | 75.1% (active) | 59.2% | -0.553 (inactive) | -2.6e-05 (inactive) | 0.00712 (inactive) | 9.58% (inactive) | 8.25% (inactive)
Cc1cc(C)c2c(N)c(C(=O)N3CCN(c4ncccn4)CC3)sc2n1 | 663 | -9.1% (inactive) | 5.1% (inactive) | 69.4% | -10.2% (inactive) | 101% | -0.559 (inactive) | -1.8e-05 (inactive) | 0.00421 (inactive) | -3.01% (inactive) | -25.1% (inactive)
CCOC(=O)c1sc2nc(C)cc(C)c2c1N | 443 | 8.7% (inactive) | -13.6% (inactive) | 111% | -26% (inactive) | 127% | -0.105 (inactive) | -1.9e-05 (inactive) | 0.00463 (inactive) | -33.2% (inactive) | -45.5% (inactive)
Cc1ccccc1NC(=O)c1c(F)c(F)c(F)c(F)c1F | 490 | -6% (inactive) | -11.8% (inactive) | 98.6% | -102% (inactive) | 135% | -0.565 (inactive) | -8.2e-05 (inactive) | 0.00407 (inactive) | 12.8% (inactive) | 11.6% (inactive)
CCOC(=O)C1CCN(C(=O)c2ccc(OC)cc2OC)CC1 | 676 | -5.3% (inactive) | 0.1% (inactive) | 97.6% | 43.5% (inactive) | 86.8% | -0.566 (inactive) | 5.6e-06 (inactive) | 0.00429 (inactive) | 20% (inactive) | 20.5% (inactive)
CCOC(=O)C1=C(CN2CCOCC2)NC(=O)NC1c1cc(C)ccc1C (stereo not drawn) | 492 | -3% (inactive) | -1.1% (inactive) | 117% | -30.8% (inactive) | 108% | -0.205 (inactive) | -1.6e-05 (inactive) | 0.00619 (inactive) | 15.4% (inactive) | 7.78% (inactive)
Cc1nc(CNS(=O)(=O)c2ccc3c(c2)OCCO3)cs1 | 309 | 0.5% (inactive) | 10.1% (inactive) | 106% | 12.1% (inactive) | 110% | -0.568 (inactive) | -2.7e-05 (inactive) | 0.00404 (inactive) | -8.22% (inactive) | -38.6% (inactive)
OCC#CCSc1nnc(-c2ccccc2Br)o1 | 390 | -5.2% (inactive) | -3.5% (inactive) | 110% | -111% (inactive) | 132% | -0.515 (inactive) | -0.000137 (inactive) | 0.00341 (inactive) | -9.39% (inactive) | -45.2% (inactive)
Cn1c(SC/C=C/c2ccccc2)nnc1-c1cnccn1 | 630 | 1.1% (inactive) | -4.5% (inactive) | 114% | 6.2% (inactive) | 95.1% | -0.572 (inactive) | 2.7e-05 (inactive) | 0.00503 (inactive) | -12.1% (inactive) | -35% (inactive)
CC(C)Oc1ccc(C2C(C(=O)c3ccco3)=C(O)C(=O)N2CCCN(C)C)cc1 (stereo not drawn) | 694 | -5.2% (inactive) | 17.7% (inactive) | 80.9% | -16.4% (inactive) | 112% | -0.476 (inactive) | -0.000237 (inactive) | 0.00376 (inactive) | 13.1% (inactive) | 8.15% (inactive)
CCCn1c(=N)n(CC(=O)c2cccs2)c2ccccc21 | 427 | 3.8% (inactive) | -0.8% (inactive) | 87.6% | -47% (inactive) | 114% | -0.552 (inactive) | -2.9e-05 (inactive) | 0.00423 (inactive) | 2.39% (inactive) | 3.66% (inactive)
O=C(c1ccccc1)N1CCCCC(Sc2nnnn2-c2ccccc2)C1=O (stereo not drawn) | 385 | -15.4% (inactive) | 28.5% (inactive) | 76.4% | -112% (inactive) | 134% | -0.546 (inactive) | -2.4e-05 (inactive) | 0.00399 (inactive) | 4.27% (inactive) | 4.71% (inactive)
CC1CN(c2nc3ccccn3c(=O)c2/C=C(\C#N)S(=O)(=O)c2ccccc2)CC(C)O1 (stereo not drawn) | 570 | 8.1% (inactive) | 3.6% (inactive) | 98.6% | 56.6% (inactive) | 104% | -0.513 (inactive) | -0.000138 (inactive) | 0.00288 (inactive) | -1.56% (inactive) | -21.6% (inactive)
COc1ccccc1NC(=O)C(O)C(O)C(=O)Nc1ccccc1OC (stereo not drawn) | 350 | 8.6% (inactive) | 2.9% (inactive) | 84.5% | -101% (inactive) | 101% | -0.351 (inactive) | -4.1e-05 (inactive) | 0.00694 (inactive) | -7.84% (inactive) | -0.666% (inactive)
CCOC(=O)NC(c1ccccc1)C1CCCCC1=O (stereo not drawn) | 486 | -3.4% (inactive) | -0.1% (inactive) | 103% | -25.5% (inactive) | 105% | -0.565 (inactive) | 1e-05 (inactive) | 0.00674 (inactive) | 14.4% (inactive) | 18.4% (inactive)
CCNc1nc(NCC)n2c(SCc3nc4ccccc4c(=O)[nH]3)nnc2n1 | 554 | -3.9% (inactive) | 9.2% (inactive) | 84.7% | -31.4% (inactive) | 113% | -0.539 (inactive) | -0.000149 (inactive) | 0.00293 (inactive) | -0.856% (inactive) | -4.01% (inactive)
CCc1nc2c(cnn2-c2ccc(Cl)cc2)c(=O)n1-c1ccc2c(c1)OCCO2 | 706 | -7.7% (inactive) | -5.1% (inactive) | 120% | -49.7% (inactive) | 122% | -0.543 (inactive) | -1.7e-05 (inactive) | 0.00631 (inactive) | 3.09% (inactive) | -2.86% (inactive)
Cc1cc(Cl)c(S(=O)(=O)NC2CCCCC2)cc1OCC(=O)Nc1nncs1 | 308 | -21.3% (inactive) | -4.2% (inactive) | 107% | -32.9% (inactive) | 118% | -0.506 (inactive) | -3.4e-05 (inactive) | 0.00536 (inactive) | 13.4% (inactive) | 0.658% (inactive)
CCC(C)(C)n1nnnc1C(c1ccccc1OC)N1CCSCC1 (stereo not drawn) | 252 | -16.3% (inactive) | 6.6% (inactive) | 106% | 32.4% (inactive) | 53.7% | -0.555 (inactive) | -4.3e-05 (inactive) | 0.00476 (inactive) | 6.1% (inactive) | 23.7% (inactive)
COc1ccc(OC)c(CNC(=O)CCN2C(=O)COc3ccccc32)c1 | 663 | 14.4% (inactive) | 21.7% (inactive) | 64% | -29.9% (inactive) | 110% | -0.479 (inactive) | -6e-05 (inactive) | 0.00555 (inactive) | -19.9% (inactive) | -11.1% (inactive)
Cc1ccc(Nc2nnns2)cc1C | 758 | 5% (inactive) | -5% (inactive) | 105% | -52.7% (inactive) | 116% | -0.58 (inactive) | 1.4e-05 (inactive) | 0.00717 (inactive) | 6.92% (inactive) | 7.21% (inactive)
CCOC(=O)CSc1nc2ccccc2n2cnnc12 | 315 | -1.4% (inactive) | 13.5% (inactive) | 103% | -4% (inactive) | 113% | -0.327 (inactive) | -5.9e-05 (inactive) | 0.00582 (inactive) | 2.3% (inactive) | 8.27% (inactive)
CCOC(=O)N1CCN(S(=O)(=O)c2cc(Cl)c(OC)cc2Cl)CC1 | 364 | -9.8% (inactive) | -8.2% (inactive) | 100% | -101% (inactive) | 112% | -0.509 (inactive) | 4.3e-05 (inactive) | 0.00536 (inactive) | -2.67% (inactive) | 1.26% (inactive)
CN1CCCN(C(=O)c2cc(=O)[nH]c3ccccc23)c2nc3ccccc3nc21 | 369 | -0.6% (inactive) | 5.4% (inactive) | 101% | -33% (inactive) | 117% | -0.394 (inactive) | -0.000122 (inactive) | 0.00653 (inactive) | 16.3% (inactive) | 34.1% (inactive)
Cc1cccc(-n2c(N)c(C(=O)N3CCN(C)CC3)sc2=S)c1 | 786 | 0.5% (inactive) | -24.6% (inactive) | 96.9% | -25.5% (inactive) | 114% | -0.56 (inactive) | -2.7e-06 (inactive) | 0.00592 (inactive) | -4.11% (inactive) | 6.8% (inactive)
CC(C)(C)N=C1NC(=NC(C)(C)C)c2ccccc21 | 716 | 2.3% (inactive) | -5.7% (inactive) | 106% | -18.9% (inactive) | 107% | -0.525 (inactive) | -7.9e-06 (inactive) | 0.00395 (inactive) | 5.9% (inactive) | 5.38% (inactive)
